From ChEMBL document CHEMBL2177013, “Synthesis and biological evaluation of tylophorine-derived dibenzoquinolines as orally active agents: exploration of the role of tylophorine e ring on biological activity” (J Med Chem, 2012)
pEC50: −log10 of the molar value. Values after ≈ are worked out from the molar mass of the structure shown. Active and inactive are the calls of the source. The calls are words filed in the database; no cut-off is given here.

How the values were obtained:
[1] = Oral bioavailability in Sprague-Dawley rat at 3 mg/kg by HPLC-MS method; assay type: ADME, organism-based; settings: in vivo
How it was run: (§1)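 Male rats (330−380 g, 9−10 weeks), jugular vein cannula implanted 1 day before, fasted. 3 mg/kg given iv or orally (n = 3) in DMA/PEG400 30/70 v/v. Blood (150 μL) drawn at 0, 2, 5 (iv only), 15, 30 min and 1, 2, 4, 6, 8, 12, 24 h; plasma analysed by HPLC-MS; noncompartmental analysis.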

[2] = AUC (0 to infinity) in Sprague-Dawley rat at 3 mg/kg, po by HPLC-MS method; assay type: ADME, organism-based; design: dose 3 mg/kg, route oral, time infinity; settings: plasma
How it was run: (§2)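 Male rats (330−380 g, 9−10 weeks old), jugular vein cannulated 1 day before dosing, fasted; 3 mg/kg iv or oral in DMA/PEG400 (30/70, v/v), n = 3. Blood (150 μL) drawn at 0, 2, 5 (iv only), 15, 30 min and 1, 2, 4, 6, 8, 12, 24 h, kept on ice; plasma analysed by HPLC-MS; noncompartmental analysis.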

[3] = Tmax in Sprague-Dawley rat at 3 mg/kg, po by HPLC-MS method; assay type: ADME, organism-based; design: dose 3 mg/kg, route oral; settings: in vivo; how it was run: as §1
[4] = Cmax in Sprague-Dawley rat at 3 mg/kg, po by HPLC-MS method; assay type: ADME, organism-based; design: dose 3 mg/kg, route oral; settings: in vivo; how it was run: as §1
[5] = Apparent elimination half life in Sprague-Dawley rat at 3 mg/kg, po by HPLC-MS method; assay type: ADME, organism-based; design: dose 3 mg/kg, route oral; settings: in vivo, read-out: betat1/2(app) (converted); how it was run: as §1
[6] = AUC (0 to infinity) in Sprague-Dawley rat at 3 mg/kg, iv by HPLC-MS method; assay type: ADME, organism-based; design: time infinity, dose 3 mg/kg, route intravenous; settings: plasma; how it was run: as §2
[7] = Volume of distribution at steady state in Sprague-Dawley rat at 3 mg/kg, iv by HPLC-MS method; assay type: ADME, organism-based; design: dose 3 mg/kg, route intravenous; settings: in vivo, read-out: Vdss; how it was run: as §1
[8] = Clearance in Sprague-Dawley rat at 3 mg/kg, iv by HPLC-MS method; assay type: ADME, organism-based; design: dose 3 mg/kg, route intravenous; settings: in vivo; how it was run: as §1
[9] = Apparent elimination half life in Sprague-Dawley rat at 3 mg/kg, iv by HPLC-MS method; assay type: ADME, organism-based; design: dose 3 mg/kg, route intravenous; settings: in vivo, read-out: betat1/2(app) (converted); how it was run: as §1
[10] = tested on: Transmissible gastroenteritis virus; assay: Antiviral activity against Transmissible gastroenteritis virus infected in ST cells assessed as reduction in caspase-3 activation pre-treated before virus infection measured 16 hrs post virus infection by Western blotting; assay type: functional, organism-based
How it was run: (§3)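 ST cells pretreated with compound, then infected with TGEV. Western blot for nucleocapsid (N) protein, caspase 3 (cleavage of procaspase 3) and GAPDH at 16 hpi. Representative of at least three independent experiments.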

[11] = tested on: Transmissible gastroenteritis virus; assay: Antiviral activity against Transmissible gastroenteritis virus infected in ST cells assessed as reduction in N-protein expression pre-treated before virus infection measured 16 hrs post virus infection by Western blotting; assay type: functional, organism-based; how it was run: as §3
RAW264.7 [12] = assay: Reduction in LPS/INFgamma-induced COX2 protein expression in mouse RAW264.7 cells incubated for 20 hrs by Western blotting; assay type: functional, cell-based
How it was run: (§4)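 LPS/IFNγ-stimulated RAW264.7 cells treated with compound for 20 h. iNOS, COX-2 and GAPDH detected by Western blot; representative of at least three independent experiments.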

RAW264.7 [13] = assay: Reduction in LPS/INFgamma-induced iNOS protein expression in mouse RAW264.7 cells incubated for 20 hrs by Western blotting; assay type: functional, cell-based; how it was run: as §4
A549 [14] = assay: Induction of c-Jun protein accumulation in human A549 cells incubated for 24 hrs by Western blotting; assay type: functional, cell-based
A549 [15] = assay: Down regulation of cyclin A2 expression in human A549 cells incubated for 24 hrs by Western blotting; assay type: functional, cell-based
NCI-H460 [16] = assay: Induction of c-Jun protein accumulation in human NCI-H460 cells incubated for 24 hrs by Western blotting; assay type: functional, cell-based
NCI-H460 [17] = assay: Down regulation of cyclin A2 expression in human NCI-H460 cells incubated for 24 hrs by Western blotting; assay type: functional, cell-based
MCF7 [18] = assay: Induction of c-Jun protein accumulation in human MCF7 cells incubated for 24 hrs by Western blotting; assay type: functional, cell-based
MCF7 [19] = assay: Down regulation of cyclin A2 expression in human MCF7 cells incubated for 24 hrs by Western blotting; assay type: functional, cell-based
[20] = tested on: Transmissible gastroenteritis virus; assay: Antiviral activity against Transmissible gastroenteritis virus infected in ST cells pre-treated 2 hrs before virus infection measured 6 hrs post virus infection by immunofluorescent assay; assay type: functional, organism-based; settings: Alphacoronavirus 1, ST
How it was run: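 ST cells, with or without 2 h compound pretreatment (10 concentrations), infected with TGEV at MOI 10. Immunofluorescence with anti-spike and anti-nucleocapsid antibodies at 6 hpi. EC50 from dose–response curves, mean of at least three experiments, each in duplicate.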

[21] = Growth inhibition of human HONE1 cells; assay type: functional
How it was run: (§5)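 Cells seeded per well: NUGC-3 4500, HONE-1 6000, MCF-7 6500, NCI-H460 2500, HepG2 10000, A549 5000; A549 grown in RPMI 1640 with 2 g/L NaHCO₃, 2 mM L-glutamine and 10% FBS. GI₅₀ = concentration giving 50% growth inhibition, mean of at least three experiments each in duplicate. Paclitaxel served as positive control.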

NUGC-3 = assay: Growth inhibition of human NUGC3 cells; assay type: functional; how it was run: as §5
NCI-H460 [22] = assay: Growth inhibition of human NCI-H460 cells; assay type: functional; how it was run: as §5
MCF7 [23] = assay: Growth inhibition of human MCF7 cells; assay type: functional; how it was run: as §5
A549 [24] = assay: Growth inhibition of human A549 cells; assay type: functional; how it was run: as §5
HepG2 = assay: Growth inhibition of human HepG2 cells; assay type: functional; how it was run: as §5
SF-268 = assay: Growth inhibition of human SF268 cells; assay type: functional
How it was run: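 SF-268 glioblastoma cells seeded 7500 cells/well in 96-well plates; growth inhibition measured with compound. GI50 as mean of at least three experiments, each in duplicate; paclitaxel positive control.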

[25] = Solubility in DMA; assay type: physicochemical
[26] = Solubility in DMSO; assay type: physicochemical
How it was run: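 Compound dissolved in DMSO with sonication; maximal volume before precipitation measured and used to calculate saturation solubility.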

CCN1CCc2c(c3cc(OC)c(OC)cc3c3cc(OC)ccc23)C1
bioavailability [1]: 105% | AUC(0-inf) [2]: 2470 ng·h/mL | Tmax [3]: 0.3 h | Cmax [4]: 535 ng/mL | half-life [5]: 6.3 h | AUC(0-inf) [6]: 2320 ng·h/mL | Vd [7]: 5.1 L/kg | clearance [8]: 20 mL/min/kg | half-life [9]: 16 h | Activity [10]: Active | Activity [11]: Active | Activity (RAW264.7 [12]): Active | Activity (RAW264.7 [13]): Active | Activity (A549 [14]): Active | Activity (A549 [15]): Active | Activity (NCI-H460 [16]): Active | Activity (NCI-H460 [17]): Active | Activity (MCF7 [18]): Active | Activity (MCF7 [19]): Active | pEC50 [20]: 6.24 | GI50 [21]: 0.57 µM | GI50 (NUGC-3): 0.32 µM | GI50 (NCI-H460 [22]): 0.3 µM | GI50 (MCF7 [23]): 0.37 µM | GI50 (A549 [24]): 0.4 µM | GI50 (HepG2): 0.66 µM

COc1cc2c3c(c4cc(OC)c(OC)cc4c2cc1OC)CN1CCCCCC1C3 (configuration not stated)
pEC50 [20]: 5.98 | GI50 [21]: 1.15 µM | GI50 (NUGC-3): 0.62 µM | GI50 (SF-268): 0.96 µM | GI50 (NCI-H460 [22]): 0.93 µM | GI50 (MCF7 [23]): 0.96 µM

CCCCN1CCc2c(c3cc(OC)c(OC)cc3c3cc(OC)c(OC)cc23)C1
solubility [25]: soluble | solubility [26]: 45 mM (≈ 18.4 mg/mL) | pEC50 [20]: 5.36 | GI50 [21]: 2.75 µM | GI50 (NUGC-3): 1.93 µM | GI50 (NCI-H460 [22]): 2.05 µM | GI50 (MCF7 [23]): 1.97 µM | GI50 (A549 [24]): 2.22 µM | GI50 (HepG2): 3.04 µM

COc1ccc(C2=C(c3ccc(OC)c(OC)c3)CN3CCC[C@H]3C2)cc1OC
pEC50 [20]: 4.81 | GI50 [21]: 17.3 µM | GI50 (NUGC-3): 14.5 µM | GI50 (SF-268): 24.2 µM | GI50 (NCI-H460 [22]): 17 µM | GI50 (MCF7 [23]): 18.5 µM
